Test results published in ChEMBL document CHEMBL1124735, “Dehydrogenase binding by tiazofurin anabolites” (J Med Chem, 1990).

What was measured:
[1] = tested on: NC(=O)c1ccc[n+]([C@@H]2O[C@H](COP(=O)([O-])OP(=O)(O)OC[C@H]3O[C@@H](n4cnc5c(N)ncnc54)[C@H](O)[C@@H]3O)[C@@H](O)[C@H]2O)c1; test: In vitro inhibitory activity against horse liver Alcohol dehydrogenase; settings: Equus caballus
[2] = tested on: NC(=O)c1ccc[n+]([C@@H]2O[C@H](COP(=O)([O-])OP(=O)(O)OC[C@H]3O[C@@H](n4cnc5c(N)ncnc54)[C@H](O)[C@@H]3O)[C@@H](O)[C@H]2O)c1; test: In vitro inhibitory activity against bovine liver glutamate dehydrogenase (GDH)
[3] = tested on: NC(=O)c1ccc[n+]([C@@H]2O[C@H](COP(=O)([O-])OP(=O)(O)OC[C@H]3O[C@@H](n4cnc5c(N)ncnc54)[C@H](O)[C@@H]3O)[C@@H](O)[C@H]2O)c1; test: In vitro inhibitory activity against pig heart lactate dehydrogenase (LDH); settings: Sus scrofa
Method in brief: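 Pig heart enzymes (cytoplasmic MDH or LDH, from ammonium sulfate suspension) assayed in 0.05 M Tris HCl pH 9.0, with NAD as substrate; rates from NADH appearance by A340 (ε 6.22 mM⁻¹cm⁻¹) or fluorescence calibrated against NADH standards. Run at least in duplicate; kinetic constants from Lineweaver-Burk plots by linear regression.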

Chain of L-lactate dehydrogenase B chain (Sus scrofa), P00336 (P00336 whole entry): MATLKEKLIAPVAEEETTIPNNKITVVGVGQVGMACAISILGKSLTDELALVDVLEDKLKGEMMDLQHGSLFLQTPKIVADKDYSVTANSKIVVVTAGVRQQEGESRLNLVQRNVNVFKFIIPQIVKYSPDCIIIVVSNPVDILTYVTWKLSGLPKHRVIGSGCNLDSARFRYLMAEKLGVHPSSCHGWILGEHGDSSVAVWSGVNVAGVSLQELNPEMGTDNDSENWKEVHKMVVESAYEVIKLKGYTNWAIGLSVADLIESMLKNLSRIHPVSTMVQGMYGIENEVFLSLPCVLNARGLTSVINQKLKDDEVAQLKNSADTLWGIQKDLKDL
Chain of Alcohol dehydrogenase (Equus caballus) (P00328 whole entry, looked up): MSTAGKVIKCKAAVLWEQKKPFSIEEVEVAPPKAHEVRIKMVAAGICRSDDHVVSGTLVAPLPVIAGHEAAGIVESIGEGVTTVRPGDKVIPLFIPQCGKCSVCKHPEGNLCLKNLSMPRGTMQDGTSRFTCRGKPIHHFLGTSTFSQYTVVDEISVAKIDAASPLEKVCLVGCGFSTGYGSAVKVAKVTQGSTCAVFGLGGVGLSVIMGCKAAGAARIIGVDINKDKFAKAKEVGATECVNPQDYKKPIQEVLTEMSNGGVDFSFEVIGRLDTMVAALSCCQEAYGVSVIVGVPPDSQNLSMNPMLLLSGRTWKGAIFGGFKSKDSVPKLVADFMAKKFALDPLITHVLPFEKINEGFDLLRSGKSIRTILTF
Chain of Alcohol dehydrogenase (Equus caballus) (P00327 whole entry, looked up): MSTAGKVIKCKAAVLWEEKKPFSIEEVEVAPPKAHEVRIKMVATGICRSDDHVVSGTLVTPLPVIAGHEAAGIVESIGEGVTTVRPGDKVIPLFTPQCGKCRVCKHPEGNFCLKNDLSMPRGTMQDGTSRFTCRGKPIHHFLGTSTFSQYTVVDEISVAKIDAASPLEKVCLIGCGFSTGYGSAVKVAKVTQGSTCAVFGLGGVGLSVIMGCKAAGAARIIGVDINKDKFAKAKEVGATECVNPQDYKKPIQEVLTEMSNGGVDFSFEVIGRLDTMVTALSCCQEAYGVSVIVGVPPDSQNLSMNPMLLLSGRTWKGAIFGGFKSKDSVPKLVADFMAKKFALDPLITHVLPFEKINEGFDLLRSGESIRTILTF
Chain of Glutamate dehydrogenase 1, mitochondrial (Bos taurus), P00366 (P00366 whole entry): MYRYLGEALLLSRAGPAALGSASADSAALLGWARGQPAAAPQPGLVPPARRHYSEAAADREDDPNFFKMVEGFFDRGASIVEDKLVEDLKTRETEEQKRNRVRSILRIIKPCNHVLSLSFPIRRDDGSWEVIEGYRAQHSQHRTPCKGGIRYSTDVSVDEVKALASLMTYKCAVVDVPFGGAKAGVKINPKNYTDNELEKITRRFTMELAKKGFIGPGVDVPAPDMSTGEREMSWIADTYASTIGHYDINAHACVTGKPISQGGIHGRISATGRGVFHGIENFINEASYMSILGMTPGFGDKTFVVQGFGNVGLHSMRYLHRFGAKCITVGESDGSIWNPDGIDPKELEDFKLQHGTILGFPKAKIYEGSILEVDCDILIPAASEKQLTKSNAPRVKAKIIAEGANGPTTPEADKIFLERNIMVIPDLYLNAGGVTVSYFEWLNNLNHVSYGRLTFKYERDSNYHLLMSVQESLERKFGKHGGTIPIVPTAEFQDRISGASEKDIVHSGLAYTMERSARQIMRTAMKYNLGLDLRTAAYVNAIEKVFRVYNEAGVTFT

“Alcohol dehydrogenase (Equus caballus) (from UniProt P00327+P00328)” was tested, and the Km [1] was 22.3 µM.
In the case of “Glutamate dehydrogenase 1, mitochondrial (Bos taurus), P00366”, the Km [2] was 20 µM.
“L-lactate dehydrogenase B chain (Sus scrofa), P00336” was tested, and the Km [3] was 84.4 µM.
